Measurements: ChEMBL document CHEMBL1124007, “Synthesis and structure-activity relationships of a new series of antiarrhythmic agents: monobasic derivatives of disobutamide” (1988)

Key:
Canis familiaris [1] = species: Canis familiaris; assay: Mean effective dose required to suppress ventricular ectopic rate in dog greater than or equal to 25% for a minimum duration of 10 min; assay type: functional; details: Canis lupus familiaris, Cardiac ventricle, read-out: MED
Canis familiaris [2] = species: Canis familiaris; assay: Mean effective dose required to suppress ventricular ectopic rate in dog greater than or equal to 25% for a minimum duration of 10 min; Side effects; assay type: functional, organism-based; details: Canis lupus familiaris; Cardiac ventricle
[3] = target: T1, Muscarinic acetylcholine receptor (Rattus norvegicus) (UniProt P08482+P08483+P08485+P08911+P10980); assay: (§1) Ratio of Muscarinic acetylcholine receptor affinity (IC50) of test compound to that of disopyramide; assay type: protein assay
[4] = target: T1, Muscarinic acetylcholine receptor (Rattus norvegicus); assay: Ratio of Muscarinic acetylcholine receptor affinity (IC50) of test compound to that of disopyramide; 1/2; assay type: protein assay
Canis familiaris [5] = assay: Myocardial depression determined by monitoring the maximum rate of rise of left ventricular pressure in dog at 10 mg/kg dose; assay type: functional, Canis lupus familiaris, Heart left ventricle
[6] = target: T1, Muscarinic acetylcholine receptor (Rattus norvegicus); assay: as §1; assay type: protein assay; remark: listed apart in the source
In short: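 Muscarinic receptor binding by displacement of [³H]QNB, test compound at three to six concentrations in triplicate. IC50 from log probit analysis. Value expressed as IC50(test)/IC50(disopyramide).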

Canis familiaris [7] = assay: Myocardial depression determined by monitoring the maximum rate of rise of left ventricular pressure in dog at 9 mg/kg dose; assay type: functional, Canis lupus familiaris, Heart left ventricle
In short: (§2)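 Closed-chest anesthetized dogs given compound intravenously at the stated dose; myocardial depression taken as percent decrease in maximum rate of rise of left ventricular pressure (max dP/dt), mean ± standard error of the mean over the dogs tested. ≤25% depression at the mean effective antiarrhythmic dose was deemed acceptable.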

[8] = target: T1, Muscarinic acetylcholine receptor (Rattus norvegicus); assay: Ratio of Muscarinic acetylcholine receptor affinity (IC50) of test compound to that of disopyramide; 1/24; assay type: protein assay
Canis familiaris [9] = species: Canis familiaris; assay: Mean effective dose required to suppress ventricular ectopic rate in dog greater than or equal to 25% for a minimum duration of 10 min; Lethal; assay type: functional; details: Canis lupus familiaris, Cardiac ventricle, read-out: MED
[10] = target: T1, Muscarinic acetylcholine receptor (Rattus norvegicus); assay: Ratio of Muscarinic acetylcholine receptor affinity (IC50) of test compound to that of disopyramide; 1/6; assay type: protein assay
Canis familiaris [11] = assay: Myocardial depression determined by monitoring the maximum rate of rise of left ventricular pressure in dog at 3 mg/kg dose; assay type: functional, Canis lupus familiaris, Heart left ventricle; in short: as §2
[12] = target: T1, Muscarinic acetylcholine receptor (Rattus norvegicus); assay: Ratio of Muscarinic acetylcholine receptor affinity (IC50) of test compound to that of disopyramide; 1/16; assay type: protein assay
[13] = target: T1, Muscarinic acetylcholine receptor (Rattus norvegicus); assay: Ratio of Muscarinic acetylcholine receptor affinity (IC50) of test compound to that of disopyramide; 1/4; assay type: protein assay

SMILES: CC(C)N(CCC1(c2ccccc2Cl)CC2CCCCN2C1=O)C(C)C (centres undefined)
- minimal effective dose (Canis familiaris [1]): 3.5 mg/kg
- MED (Canis familiaris [2]): Side effects
- Ratio [3]: 1
- Ratio [4]: 0.5

SMILES: CC(C)N(CCC(C(N)=O)(c1ccccc1)c1ccccn1)C(C)C (centres undefined) [DISOPYRAMIDE]
- minimal effective dose (Canis familiaris [1]): 10 mg/kg
- Decrease (Canis familiaris [5]): 56%
- Ratio [6]: 1

SMILES: CC(=O)N(CCC(CCN1CCCCC1)(C(N)=O)c1ccccc1Cl)C(C)C (centres undefined) [BIDISOMIDE]
- minimal effective dose (Canis familiaris [1]): 9 mg/kg
- Decrease (Canis familiaris [7]): 20%
- Ratio [8]: 0.0417

SMILES: CC(C)N(CCC(CCN1CCCCC1)(C(N)=O)c1ccccc1Cl)C(=O)c1ccccc1 (centres undefined)
- minimal effective dose (Canis familiaris [1]): 2 mg/kg
- minimal effective dose (Canis familiaris [9]): 5 mg/kg

SMILES: CC(C)N(CCC1(c2ccccc2)CC2CCCCN2C1=O)C(C)C.Cl (centres undefined)
- minimal effective dose (Canis familiaris [1]): 10 mg/kg
- Ratio [10]: 0.167

SMILES: CC(C)N(CCC1(c2ccc(-c3ccccc3)cc2)CC2CCCCN2C1=O)C(C)C (centres undefined)
- minimal effective dose (Canis familiaris [1]): 3 mg/kg
- Decrease (Canis familiaris [11]): 35%
- Ratio [12]: 0.0625

SMILES: CC(C)N(CCC(CCC1CCCCN1)(C(N)=O)c1ccccc1Cl)C(C)C (centres undefined)
- minimal effective dose (Canis familiaris [1]): 12.5 mg/kg
- Ratio [13]: 0.25
